Reference: ChEMBL document CHEMBL1132760, “Coumarin inhibitors of gyrase B with N-propargyloxy-carbamate as an effective pyrrole bioisostere” (2000)
Values after ≈ are worked out from the molar mass of the structure shown.

Key:
Enterococcus faecium = assay: Antibacterial activity against vancomycin, teicoplanin, erythromycin resistant Enterococcus faecium; type: functional
In short: (§1)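 MIC read after 24 h incubation by two-fold broth microdilution. Strains are tested with their labelled resistance phenotypes (ofloxacin, oxacillin, erythromycin, novobiocin, teicoplanin or vancomycin resistance, as given in each strain designation).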

Staphylococcus aureus [1] = assay: Antibacterial activity against Staphylococcus aureus 011HT3; type: functional
In short: (§2)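 MIC by 2-fold broth microdilution, read after 24 h incubation; strain resistance phenotypes noted.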

Streptococcus pyogenes = assay: Antibacterial activity tested against Streptococcus pyogenes 02AIUC1; type: functional; in short: as §2
Staphylococcus aureus [2] = assay: Antibacterial activity tested against novobiocin resistant Staphylococcus aureus 011HT1; type: functional; in short: as §2
Escherichia coli = assay: In vitro activity against Escherichia coli DNA gyrase subunit B supercoiling, expressed as IC50 novobiocin / IC50 compound; type: functional
[3] = tested on: Staphylococcus epidermidis; assay: Antibacterial activity against oxacillin resistant Staphylococcus epidermidis 012GO42; type: functional; in short: as §1
[4] = In vitro activity against Staphylococcus aureus DNA gyrase subunit B supercoiling, expressed as IC50 novobiocin / IC50 compound; type: functional
Staphylococcus aureus [5] = assay: Antibacterial activity against ofloxacin,oxacillin,erythromycin resistant Staphylococcus aureus 011GO64.; type: functional; in short: as §1
[6] = tested on: DNA gyrase (Staphylococcus aureus); assay: In vitro activity against Staphylococcus aureus DNA gyrase supercoiling, expressed as IC50 novobiocin / IC50 compound

| SMILES | MIC (Enterococcus faecium) [µg/mL] | MIC (Staphylococcus aureus [1]) [µg/mL] | MIC (Streptococcus pyogenes) [µg/mL] | MIC (Staphylococcus aureus [2]) [µg/mL] | Ratio (Escherichia coli) | MIC [3] [µg/mL] | Ratio [4] | MIC (Staphylococcus aureus [5]) [µg/mL] | Ratio [6] |
| --- | --- | --- | --- | --- | --- | --- | --- | --- | --- |
| C#CCNC(=O)O[C@H]1[C@@H](O)[C@H](Oc2ccc3c(=O)c(C(=O)OCC)c(O)oc3c2C)OC(C)(C)[C@@H]1OC | > 40 | 40 (≈ 77 µM) | > 40 | > 40 | 0.38 | 20 (≈ 38.5 µM) |  |  |  |
| C#CCONC(=O)O[C@H]1[C@@H](O)[C@H](Oc2ccc3c(O)c(/C(C)=N/OCc4ccsc4)c(=O)oc3c2C)OC(C)(C)[C@@H]1OC | 0.6 (≈ 0.973 µM) | < 0.04 | 0.15 (≈ 0.243 µM) | 2.5 (≈ 4.05 µM) |  | < 0.04 | 1.3 |  |  |
| C#CCONC(=O)O[C@H]1[C@@H](O)[C@H](Oc2ccc3c(O)c(C(N)=O)c(=O)oc3c2C)OC(C)(C)[C@@H]1OC | 0.08 (≈ 0.158 µM) | < 0.04 | 0.6 (≈ 1.18 µM) | 0.3 (≈ 0.592 µM) | 1 | < 0.04 |  |  |  |
| C#CCONC(=O)O[C@H]1[C@@H](O)[C@H](Oc2ccc3c(=O)c(C(=O)OCC)c(O)oc3c2C)OC(C)(C)[C@@H]1OC | 10 (≈ 18.7 µM) | 1.2 (≈ 2.24 µM) | 20 (≈ 37.3 µM) | > 40 | 5.6 | 0.3 (≈ 0.56 µM) |  | 2.5 (≈ 4.67 µM) |  |
| CCOC(=O)c1c(O)oc2c(C)c(O[C@@H]3OC(C)(C)[C@H](OC)[C@@H](OC(=O)NOC(C)C)[C@H]3O)ccc2c1=O | > 40 | > 40 | > 40 | > 40 | 2 | > 40 |  |  |  |
| C#CCONC(=O)O[C@H]1[C@@H](O)[C@H](Oc2ccc3c(=O)c(C(=O)NOCC)c(O)oc3c2C)OC(C)(C)[C@@H]1OC | 0.6 (≈ 1.09 µM) | < 0.04 | 0.15 (≈ 0.272 µM) | 1.2 (≈ 2.18 µM) |  | 0.6 (≈ 1.09 µM) | 5.6 | 0.08 (≈ 0.145 µM) |  |
| CCOC(=O)c1c(O)oc2c(C)c(O[C@@H]3OC(C)(C)[C@H](OC)[C@@H](OC(=O)NOC)[C@H]3O)ccc2c1=O | > 40 | > 40 | > 40 | > 40 | 0.66 | > 40 |  |  |  |
| C=CCNC(=O)O[C@H]1[C@@H](O)[C@H](Oc2ccc3c(=O)c(C(=O)OCC)c(O)oc3c2C)OC(C)(C)[C@@H]1OC | > 40 | > 40 | > 40 | > 40 | 0.38 | 20 (≈ 38.3 µM) |  |  |  |
| C#CCONC(=O)O[C@H]1[C@@H](O)[C@H](Oc2ccc3c(=O)c(/C(C)=N/OCC)c(O)oc3c2C)OC(C)(C)[C@@H]1OC | 1.2 (≈ 2.19 µM) | 0.08 (≈ 0.146 µM) | 0.6 (≈ 1.09 µM) | 2.5 (≈ 4.56 µM) |  | 0.15 (≈ 0.273 µM) | 8.3 | 0.15 (≈ 0.273 µM) |  |
| C=CCONC(=O)O[C@H]1[C@@H](O)[C@H](Oc2ccc3c(=O)c(C(=O)OCC)c(O)oc3c2C)OC(C)(C)[C@@H]1OC | > 40 | 10 (≈ 18.6 µM) | 20 (≈ 37.2 µM) | > 40 | 2 | 20 (≈ 37.2 µM) |  | 20 (≈ 37.2 µM) |  |
| CCONC(=O)OC1[C@@H](O)[C@H](Oc2ccc3c(O)c(C(=O)OCC)c(=O)oc3c2C)OC(C)(C)[C@@H]1OC (single isomer, unassigned) | > 40 | 20 (≈ 38.1 µM) | 40 (≈ 76.1 µM) | > 40 | 2 | > 40 |  |  |  |
| C#CCONC(=O)O[C@H]1[C@@H](O)[C@H](Oc2ccc3c(O)c(C(=O)Nc4cccnc4)c(=O)oc3c2C)OC(C)(C)[C@@H]1OC | 0.6 (≈ 1.03 µM) | < 0.04 | 0.08 (≈ 0.137 µM) | 1.2 (≈ 2.06 µM) |  | < 0.04 | 0.67 |  |  |
| CCOC(=O)c1c(O)oc2c(C)c(O[C@@H]3OC(C)(C)[C@H](OC)[C@@H](OC(=O)NC(C)C)[C@H]3O)ccc2c1=O | > 40 | > 40 | > 40 | > 40 | 0.025 | > 40 |  |  |  |
| CO[C@@H]1[C@@H](OC(=O)c2ccc(C)[nH]2)[C@@H](O)[C@H](Oc2ccc3c(O)c(C(C)=O)c(=O)oc3c2C)OC1(C)C | 2.5 (≈ 4.85 µM) | < 0.04 | 0.3 (≈ 0.582 µM) | 5 (≈ 9.7 µM) | 2 |  |  |  |  |
| CO[C@@H]1[C@@H](OC(N)=O)[C@@H](O)[C@H](Oc2ccc3c(O)c(NC(=O)c4ccc(O)c(CC=C(C)C)c4)c(=O)oc3c2C)OC1(C)C [NOVOBIOCIN] | 0.6 (≈ 0.979 µM) | < 0.04 | 0.3 (≈ 0.49 µM) | 10 (≈ 16.3 µM) |  | < 0.04 |  |  |  |
| C#CCONC(=O)O[C@H]1[C@@H](O)[C@H](Oc2ccc3c(O)c(C(=O)NCCN4CCOCC4)c(=O)oc3c2C)OC(C)(C)[C@@H]1OC | 2.5 (≈ 4.03 µM) | < 0.04 | 1.2 (≈ 1.94 µM) | 1.2 (≈ 1.94 µM) |  | 0.08 (≈ 0.129 µM) | 2.6 | 0.08 (≈ 0.129 µM) |  |
| C#CCONC(=O)O[C@H]1[C@@H](O)[C@H](Oc2ccc3c(O)c(C(=O)NCCO)c(=O)oc3c2C)OC(C)(C)[C@@H]1OC | 1.2 (≈ 2.18 µM) | < 0.04 | 0.6 (≈ 1.09 µM) | 1.2 (≈ 2.18 µM) |  | < 0.04 | 2.6 | 0.08 (≈ 0.145 µM) |  |
| C#CCONC(=O)O[C@H]1[C@@H](O)[C@H](Oc2ccc3c(=O)c(/C(C)=N/OC)c(O)oc3c2C)OC(C)(C)[C@@H]1OC | 2.5 (≈ 4.68 µM) | 0.15 (≈ 0.281 µM) | 0.6 (≈ 1.12 µM) | 5 (≈ 9.35 µM) |  | 0.08 (≈ 0.15 µM) | 12.5 | 0.15 (≈ 0.281 µM) |  |
| CO/N=C(\C)c1c(O)oc2c(C)c(O[C@@H]3OC(C)(C)[C@H](OC)[C@@H](OC(=O)c4ccc(C)[nH]4)[C@H]3O)ccc2c1=O | 10 (≈ 18.4 µM) | 0.15 (≈ 0.275 µM) | 0.3 (≈ 0.551 µM) | 40 (≈ 73.5 µM) | 3.3 |  |  |  |  |
| CCOC(=O)c1c(O)oc2c(C)c(O[C@@H]3OC(C)(C)[C@H](OC)[C@@H](OC(=O)c4ccc(C)[nH]4)[C@H]3O)ccc2c1=O | 5 (≈ 9.17 µM) | 0.3 (≈ 0.55 µM) | 0.3 (≈ 0.55 µM) | > 20 | 3.1 |  |  |  |  |
| C#CCONC(=O)O[C@H]1[C@@H](O)[C@H](Oc2ccc3c(O)c(/C(C)=N/OCCN4CCOCC4)c(=O)oc3c2C)OC(C)(C)[C@@H]1OC | 20 (≈ 31.6 µM) | 0.15 (≈ 0.237 µM) | 1.2 (≈ 1.89 µM) | 5 (≈ 7.89 µM) |  | 0.15 (≈ 0.237 µM) | 4 | 0.6 (≈ 0.947 µM) |  |
| C#CCONC(=O)O[C@H]1[C@@H](O)[C@H](Oc2ccc3c(O)c(C(=O)NOCC=C(C)C)c(=O)oc3c2C)OC(C)(C)[C@@H]1OC | 0.3 (≈ 0.508 µM) | < 0.04 | 0.08 (≈ 0.135 µM) | 0.6 (≈ 1.02 µM) |  | 0.15 (≈ 0.254 µM) | 2 |  |  |
| CO[C@@H]1[C@@H](OC(=O)c2ccc(C)[nH]2)[C@@H](O)[C@H](Oc2ccc3c(O)c(C(N)=O)c(=O)oc3c2C)OC1(C)C | 2.5 (≈ 4.84 µM) | < 0.04 | 0.15 (≈ 0.29 µM) | 2.5 (≈ 4.84 µM) | 1.67 |  |  |  |  |
| C#CCONC(=O)O[C@H]1[C@@H](O)[C@H](Oc2ccc3c(=O)c(/C(C)=N/OCOCCOC)c(O)oc3c2C)OC(C)(C)[C@@H]1OC | 5 (≈ 8.22 µM) | 0.08 (≈ 0.131 µM) | 0.6 (≈ 0.986 µM) | 10 (≈ 16.4 µM) |  | 1.2 (≈ 1.97 µM) | 4 | 0.6 (≈ 0.986 µM) |  |
| CC#CCONC(=O)O[C@H]1[C@@H](O)[C@H](Oc2ccc3c(=O)c(C(=O)OCC)c(O)oc3c2C)OC(C)(C)[C@@H]1OC | > 40 | 10 (≈ 18.2 µM) | > 40 | > 40 |  | 10 (≈ 18.2 µM) |  | 40 (≈ 72.8 µM) | 0.5 |
| C#CCONC(=O)O[C@H]1[C@@H](O)[C@H](Oc2ccc3c(O)c(C(C)=O)c(=O)oc3c2C)OC(C)(C)[C@@H]1OC | 1.2 (≈ 2.37 µM) | < 0.04 | 0.3 (≈ 0.593 µM) | 2.5 (≈ 4.95 µM) |  | < 0.04 | 8.1 | 0.6 (≈ 1.19 µM) |  |
| C#CCONC(=O)O[C@H]1[C@@H](O)[C@H](Oc2ccc3c(=O)c(C(=O)NOC)c(O)oc3c2C)OC(C)(C)[C@@H]1OC | 2.5 (≈ 4.66 µM) | 0.08 (≈ 0.149 µM) | 0.6 (≈ 1.12 µM) | 10 (≈ 18.6 µM) |  | 0.08 (≈ 0.149 µM) | 11.1 | 0.6 (≈ 1.12 µM) |  |
| CCOC(=O)c1c(O)oc2c(C)c(O[C@@H]3OC(C)(C)[C@H](OC)[C@@H](OC(N)=O)[C@H]3O)ccc2c1=O | > 40 | > 40 | > 40 | > 40 | 1.6 |  |  |  |  |
